Assay results taken from ChEMBL document CHEMBL1136991, “Novel potent BRAF inhibitors: toward 1 nM compounds through optimization of the central phenyl ring” (J Med Chem, 2009).
Active and inactive are the calls of the source. The rule behind the calls is not given here.

Tests used:
[1] = biological target: T1, Serine/threonine-protein kinase B-raf (Homo sapiens, UniProt P15056, V600E); assay: Inhibition of BRAF V600E mutant
Procedure, shortened: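 Purified, isolated V600E BRAF enzyme assayed in vitro; potency reported as IC50.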

[2] = biological target: T1, Serine/threonine-protein kinase B-raf; assay: Inhibition of BRAF V600E mutant-mediated ERK phosphorylation in human WM266.4 cells; format: cell-based
Procedure, shortened: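 Cellular pathway read-out: ERK phosphorylation (pERK) was measured in WM266.4 melanoma cells and reported as an IC50.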

[3] = Growth inhibition of human WM266.4 cells expressing BRAF V600E mutant after 5 days by SRB assay; format: functional; conditions: WM 266-4, 120 h
Procedure, shortened: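 WM266.4 human melanoma cells, which are driven by mutant BRAF, were assayed for proliferation by sulforhodamine B (SRB) staining; the value is a GI50.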

WM1361 = assay: Growth inhibition of human WM1361 cells expressing NRAS mutant after 5 days by SRB assay; format: functional, cell-based

T1 sequence (P15056 2-766 V600E limits assumed): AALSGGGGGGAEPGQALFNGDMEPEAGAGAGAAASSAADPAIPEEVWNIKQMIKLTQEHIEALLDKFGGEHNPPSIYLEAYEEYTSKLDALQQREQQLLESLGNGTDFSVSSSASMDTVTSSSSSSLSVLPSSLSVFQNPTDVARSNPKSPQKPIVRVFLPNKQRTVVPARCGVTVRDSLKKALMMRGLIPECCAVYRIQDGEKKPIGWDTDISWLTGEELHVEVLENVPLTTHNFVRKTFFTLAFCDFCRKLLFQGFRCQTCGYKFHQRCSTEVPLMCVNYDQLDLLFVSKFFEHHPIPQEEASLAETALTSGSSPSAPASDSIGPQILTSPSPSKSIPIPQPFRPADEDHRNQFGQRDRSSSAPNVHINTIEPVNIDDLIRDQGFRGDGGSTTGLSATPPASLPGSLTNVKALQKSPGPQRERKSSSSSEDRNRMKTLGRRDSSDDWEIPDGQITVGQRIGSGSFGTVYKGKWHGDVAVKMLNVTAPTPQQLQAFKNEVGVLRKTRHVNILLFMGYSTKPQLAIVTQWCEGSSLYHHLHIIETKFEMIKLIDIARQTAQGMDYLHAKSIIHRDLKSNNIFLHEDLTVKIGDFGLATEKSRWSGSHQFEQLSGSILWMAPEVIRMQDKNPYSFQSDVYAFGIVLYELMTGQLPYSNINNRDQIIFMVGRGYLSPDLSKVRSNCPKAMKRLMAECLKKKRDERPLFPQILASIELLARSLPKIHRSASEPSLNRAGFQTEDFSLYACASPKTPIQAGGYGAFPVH

Row | SMILES | IC50 [1] [nM] | IC50 [2] [nM] | GI50 [3] [nM] | Activity (WM1361)
1 | O=C(Nc1cccc(F)c1)Nc1ccc(Oc2ccnc3[nH]c(=O)[nH]c23)c2ccccc12 | 37 | 214 | 290 | 
2 | O=C(Nc1cc(C(F)(F)F)ccc1N1CCOCC1)Nc1ccc(Oc2ccnc3[nH]c(=O)[nH]c23)c2ccccc12 | 14 | 346 | 291 | 
3 | O=C(Cc1cccc(OC(F)(F)F)c1)Nc1ccc(Oc2ccnc3[nH]c(=O)[nH]c23)c2ccccc12 | > 10000 | > 100000 | 3100 | 
4 | O=C(Cc1cccc(C(F)(F)F)c1)Nc1ccc(Oc2ccnc3[nH]c(=O)[nH]c23)c2ccccc12 | > 10000 | > 100000 |  | 
5 | CNC(=O)c1cc(Oc2ccc(NC(=O)Nc3ccc(Cl)c(C(F)(F)F)c3)cc2)ccn1 |  |  |  | inactive
6 | O=C(Nc1ccc(Oc2ccnc3[nH]c(=O)[nH]c23)cc1F)Nc1cc(C(F)(F)F)ccc1F | 7 | 1290 | 1150 | 
7 | COc1cc(NC(=O)Nc2ccc(Cl)c(C(F)(F)F)c2)ccc1Oc1ccnc2[nH]c(=O)[nH]c12 | 25 | 5500 | 6200 | 
8 | Cc1cc(NC(=O)Nc2ccc(Cl)c(C(F)(F)F)c2)ccc1Oc1ccnc2[nH]c(=O)[nH]c12 | 23 | 59000 | 1790 | 
9 | O=C(Nc1ccc(Cl)c(C(F)(F)F)c1)Nc1ccc(Oc2ccnc3[nH]c(=O)[nH]c23)cc1Cl | 23 | 1330 | 2000 | 
10 | CN(C)c1cc(Oc2ccnc3[nH]c(=O)[nH]c23)ccc1NC(=O)Nc1ccc(Cl)c(C(F)(F)F)c1 | 10000 | 20700 | 5340 | 
11 | COc1cc(NC(=O)Nc2cccc(C(F)(F)F)c2)ccc1Oc1ccnc2[nH]c(=O)[nH]c12 | 16 | 29400 | > 100000 | 
12 | O=C(Nc1ccc(Oc2ccnc3[nH]c(=O)[nH]c23)cc1)Nc1ccc(Cl)c(C(F)(F)F)c1 |  | 2390 | 4200 | 
13 | O=C(Nc1cccc(SC(F)(F)F)c1)Nc1ccc(Oc2ccnc3[nH]c(=O)[nH]c23)cc1F | 7 | 4150 | 1190 | 
14 | CS(=O)(=O)c1cc(Oc2ccnc3[nH]c(=O)[nH]c23)ccc1NC(=O)Nc1ccc(Cl)c(C(F)(F)F)c1 | 90 | 11000 | 11900 | 
15 | O=C(Nc1ccc(Oc2ccnc3[nH]c(=O)[nH]c23)c(F)c1)Nc1ccc(Cl)c(C(F)(F)F)c1 | 47 | 34000 |  | 
16 | O=C(Nc1ccc(Cl)c(C(F)(F)F)c1)Nc1ccc(Oc2ccnc3[nH]c(=O)[nH]c23)cc1C(F)(F)F | 22 | 3580 | 930 | 
17 | O=C(Nc1cccc(C(F)(F)F)c1)Nc1ccc(Oc2ccnc3[nH]c(=O)[nH]c23)cc1F | 12 | 3450 | 1610 | 
18 | CSc1cc(Oc2ccnc3[nH]c(=O)[nH]c23)ccc1NC(=O)Nc1cc(C(F)(F)F)ccc1F | 12 | 3060 | 2600 | 
19 | CSc1cc(Oc2ccnc3[nH]c(=O)[nH]c23)ccc1NC(=O)Nc1ccc(Cl)c(C(F)(F)F)c1 | 1 | 610 | 470 | 

Second part, led by results:

Row | IC50 [1] [nM] | IC50 [2] [nM] | SMILES | GI50 [3] [nM] | Activity (WM1361)
20 | 37 | 4720 | Cc1cc(Oc2ccnc3[nH]c(=O)[nH]c23)ccc1NC(=O)Nc1ccc(Cl)c(C(F)(F)F)c1 | 5900 | 
21 | 24 | 1460 | Cn1c(=O)[nH]c2nccc(Oc3ccc(NC(=O)Nc4cccc(SC(F)(F)F)c4)c4ccccc34)c21 | 1200 | 
22 | 220 | > 100000 | O=C(Nc1ccc(F)c(F)c1)Nc1ccc(Oc2ccnc3[nH]c(=O)[nH]c23)c2ccccc12 | 5500 | 
23 | 106 | > 100000 | COc1cc(Oc2ccnc3[nH]c(=O)[nH]c23)ccc1NC(=O)Nc1ccc(Cl)c(C(F)(F)F)c1 |  | 
24 | 17 | 810 | Cn1c(=O)[nH]c2nccc(Oc3ccc(NC(=O)Nc4cc(C(F)(F)F)ccc4F)c4ccccc34)c21 | 490 | 
25 | 10 | 600 | Cn1c(=O)[nH]c2nccc(Oc3ccc(NC(=O)Nc4cccc(C(F)(F)F)c4)c4ccccc34)c21 | 810 | 
26 | 167 | 2000 | Cn1c(=O)[nH]c2c(Oc3ccc(NC(=O)Nc4cc(C(F)(F)F)ccc4F)c4ccccc34)ccnc21 | 730 | 
27 | 6 | 1910 | O=C(Nc1cccc(C(F)(F)F)c1)Nc1ccc(Oc2ccnc3[nH]c(=O)[nH]c23)c2ccccc12 | 320 | 
28 | 23 | 770 | Cn1c(=O)[nH]c2nccc(Oc3ccc(NC(=O)Nc4ccc(Cl)c(C(F)(F)F)c4)c4ccccc34)c21 | 1040 | 
29 | 430 | 46000 | Cn1c(=O)[nH]c2c(Oc3ccc(NC(=O)Nc4cccc(C(C)(C)C)c4)c4ccccc34)ccnc21 | > 100000 | 
30 | 56 | 3900 | Cc1c(NC(=O)Nc2ccc(Cl)c(C(F)(F)F)c2)ccc(Oc2ccnc3[nH]c(=O)[nH]c23)c1C | 2000 | 
31 | 30 | 559 | O=C(Nc1ccc(Cl)c(C(F)(F)F)c1)Nc1ccc(Oc2ccnc3[nH]c(=O)[nH]c23)c2ccccc12 | 470 | 
32 | 156 | 3140 | Cn1c(=O)[nH]c2c(Oc3ccc(NC(=O)Nc4ccc(Cl)c(C(F)(F)F)c4)c4ccccc34)ccnc21 | 2300 | 
33 | 4600 | 18400 | Cn1c(=O)[nH]c2nccc(Oc3ccc(NC(=O)c4cccc(SC(F)(F)F)c4)c4ccccc34)c21 | 7600 | 
34 | 6500 | > 100000 | O=C(Nc1ccc(Cl)c(C(F)(F)F)c1)Nc1ccc(Oc2ccnc3[nH]c(=O)[nH]c23)cc1-c1ccccc1 | 5100 | 
35 | 10 | 21000 | Cn1c(=O)[nH]c2nccc(Oc3ccc(NC(=O)Nc4ccc(Cl)c(C(F)(F)F)c4)c(F)c3)c21 | 100000 | 
36 | 5200 | 31000 | Cn1c(=O)[nH]c2nccc(Oc3ccc(NC(=O)c4cccc(OC(F)(F)F)c4)c4ccccc34)c21 | 12000 | 
37 | 37 | 1060 | Cn1c(=O)[nH]c2nccc(Oc3ccc(NC(=O)Nc4cccc(C(C)(C)C)c4)c4ccccc34)c21 | 1130 | 
38 | 8 | 2170 | O=C(Nc1ccc(Cl)c(C(F)(F)F)c1)Nc1ccc(Oc2ccnc3[nH]c(=O)[nH]c23)cc1F | 1530 | 
